According to ChEMBL document CHEMBL1134301, “[1,2,4]Triazino[4,3-a]benzimidazole acetic acid derivatives: a new class of selective aldose reductase inhibitors” (J Med Chem, 2001):

What was measured:
[1] = biological target: Aldo-keto reductase family 1 member B1 (Rattus norvegicus, UniProt P07943); test: Inhibitory concentration to aldose reductase (ALR-2) obtained from rat lens
Rattus norvegicus [2] = species: Rattus norvegicus; test: Effect of the treatment on day 21 with ophthalmic solution (3%) on development of nuclear cataract in severely galactosemic rats; type: functional
Procedure, shortened: (§1)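 Sprague Dawley albino rats (45-55 g), 15 per group of equal average body weight, fed 50% D-galactose diet with ad libitum food and water. Eyedrops given four times daily in the precorneal region, starting 1 day before the switch to galactose chow. Vehicle controls were run on galactose and on normal diet. Lenses were checked by slit-lamp after 1% atropine mydriasis, and animals with nuclear cataract (central white opacity) were counted.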

Rattus norvegicus [3] = species: Rattus norvegicus; test: Effect of the treatment on day 16 with ophthalmic solution (3%)on development of nuclear cataract in severely galactosemic rats; type: functional; procedure, shortened: as §1
Rattus norvegicus [4] = species: Rattus norvegicus; test: Effect of the treatment on day 12 with ophthalmic solution (3%)on development of nuclear cataract in severely galactosemic rats; type: functional; procedure, shortened: as §1
Rattus norvegicus [5] = species: Rattus norvegicus; test: Effect of the treatment on day 15 with ophthalmic solution (3%)on development of nuclear cataract in severely galactosemic rats; type: functional; procedure, shortened: as §1
Rattus norvegicus [6] = species: Rattus norvegicus; test: Effect of the treatment on day 20 with ophthalmic solution (3%)on development of nuclear cataract in severely galactosemic rats; type: functional; procedure, shortened: as §1
Rattus norvegicus [7] = species: Rattus norvegicus; test: Effect of the treatment on day 13 with ophthalmic solution (3%)on development of nuclear cataract in severely galactosemic rats; type: functional; procedure, shortened: as §1
Rattus norvegicus [8] = species: Rattus norvegicus; test: Effect of the treatment on day 17 with ophthalmic solution (3%)on development of nuclear cataract in severely galactosemic rats; type: functional; procedure, shortened: as §1
Rattus norvegicus [9] = species: Rattus norvegicus; test: Effect of the treatment on day 19 with ophthalmic solution (3%)on development of nuclear cataract in severely galactosemic rats; type: functional; procedure, shortened: as §1
Rattus norvegicus [10] = species: Rattus norvegicus; test: Effect of the treatment on day 11 with ophthalmic solution (3%)on development of nuclear cataract in severely galactosemic rats; type: functional; procedure, shortened: as §1
Rattus norvegicus [11] = species: Rattus norvegicus; test: Effect of the treatment on day 18 with ophthalmic solution (3%)on development of nuclear cataract in severely galactosemic rats; type: functional; procedure, shortened: as §1
Rattus norvegicus [12] = species: Rattus norvegicus; test: Effect of the treatment on day 14 with ophthalmic solution (3%)on development of nuclear cataract in severely galactosemic rats; type: functional; procedure, shortened: as §1
Rattus norvegicus [13] = species: Rattus norvegicus; test: Effect of the treatment on day 20 with ophthalmic solution (1%)on development of nuclear cataract in severely galactosemic rats; type: functional; procedure, shortened: as §1
Rattus norvegicus [14] = species: Rattus norvegicus; test: Effect of the treatment on day 12 with ophthalmic solution (1%)on development of nuclear cataract in severely galactosemic rats; type: functional; procedure, shortened: as §1
Rattus norvegicus [15] = species: Rattus norvegicus; test: Effect of the treatment on day 21 with ophthalmic solution (1%) on development of nuclear cataract in severely galactosemic rats; type: functional; procedure, shortened: as §1
Rattus norvegicus [16] = species: Rattus norvegicus; test: Effect of the treatment on day 18 with ophthalmic solution (1%)on development of nuclear cataract in severely galactosemic rats; type: functional; procedure, shortened: as §1
Rattus norvegicus [17] = species: Rattus norvegicus; test: Effect of the treatment on day 19 with ophthalmic solution (1%)on development of nuclear cataract in severely galactosemic rats; type: functional; procedure, shortened: as §1
Rattus norvegicus [18] = species: Rattus norvegicus; test: Effect of the treatment on day 11 with ophthalmic solution (1%)on development of nuclear cataract in severely galactosemic rats; type: functional; procedure, shortened: as §1
Rattus norvegicus [19] = species: Rattus norvegicus; test: Effect of the treatment on day 13 with ophthalmic solution (1%)on development of nuclear cataract in severely galactosemic rats; type: functional; procedure, shortened: as §1
Rattus norvegicus [20] = species: Rattus norvegicus; test: Effect of the treatment on day 14 with ophthalmic solution (1%)on development of nuclear cataract in severely galactosemic rats; type: functional; procedure, shortened: as §1
Rattus norvegicus [21] = species: Rattus norvegicus; test: Effect of the treatment on day 17 with ophthalmic solution (1%)on development of nuclear cataract in severely galactosemic rats; type: functional; procedure, shortened: as §1
Rattus norvegicus [22] = species: Rattus norvegicus; test: Effect of the treatment on day 15 with ophthalmic solution (1%)on development of nuclear cataract in severely galactosemic rats; type: functional; procedure, shortened: as §1
Rattus norvegicus [23] = species: Rattus norvegicus; test: Effect of the treatment on day 16 with ophthalmic solution (1%)on development of nuclear cataract in severely galactosemic rats; type: functional; procedure, shortened: as §1

`O=C(O)Cn1nc2n(Cc3ccc(F)c(F)c3)c3ccccc3n2c(=O)c1=O` was tested, and the IC50 [1] was 4.42 µM.
For `O=C(O)CN/N=c1\n(Cc2ccc(Cl)cc2)c2ccccc2n1C(=O)C(=O)O`, the IC50 [1] was 10 µM.
In the case of `COc1ccc(Cn2/c(=N\NCC(=O)O)n(C(=O)C(=O)O)c3ccccc32)cc1`, the IC50 [1] is reported as 44.5 µM.
`O=C(O)CN/N=c1\n(Cc2ccc(Br)cc2F)c2ccccc2n1C(=O)C(=O)O` showed an IC50 [1] of 12.5 µM.
Compound `Cn1/c(=N\NCC(=O)O)n(C(=O)C(=O)O)c2ccccc21` has an IC50 [1] of 109 µM.
With `O=C(O)CN/N=c1\n(Cc2ccccc2)c2ccccc2n1C(=O)C(=O)O` the IC50 [1] was 4.5 µM.
With `O=C(O)Cn1nc2n(Cc3ccc(F)cc3)c3ccccc3n2c(=O)c1=O` the IC50 [1] was 4.58 µM.
In the case of `CCCn1c2ccccc2n2c(=O)c(=O)n(CC(=O)O)nc12`, the IC50 [1] is reported as 37.2 µM.
In the case of `O=C(O)Cn1nc2n(Cc3ccc(Br)cc3F)c3ccccc3n2c(=O)c1=O`, the IC50 [1] is reported as 4.47 µM.
`O=C(O)CN/N=c1\n(Cc2ccc(C(F)(F)F)cc2)c2ccccc2n1C(=O)C(=O)O` showed an IC50 [1] of 2.63 µM.
`Cc1ccc(Cn2c3ccccc3n3c(=O)c(=O)n(CC(=O)O)nc23)cc1` was tested, and the IC50 [1] was 13.3 µM.
For `O=C(O)Cc1nnc2nc3ccccc3n2c1O`, the IC50 [1] was 35.9 µM.
`O=C(O)Cn1nc2n(Cc3ccc(C(F)(F)F)cc3)c3ccccc3n2c(=O)c1=O` gave an IC50 [1] of 23.9 µM.
With `CC(C)OC(=O)Cn1nc2n(Cc3ccccc3)c3ccccc3n2c(=O)c1=O` the Nuclear cataract (Rattus norvegicus [2]) was 40%, the Nuclear cataract (Rattus norvegicus [3]) was 10% and the Nuclear cataract (Rattus norvegicus [4]) was 10%. The Nuclear cataract (Rattus norvegicus [5]) was 10%, the Nuclear cataract (Rattus norvegicus [6]) was 40% and the Nuclear cataract (Rattus norvegicus [7]) was 10%. It also gave a Nuclear cataract (Rattus norvegicus [8]) of 10%, a Nuclear cataract (Rattus norvegicus [9]) of 40% and a Nuclear cataract (Rattus norvegicus [10]) of 0%. For the same compound, the Nuclear cataract (Rattus norvegicus [11]) was 40% and the Nuclear cataract (Rattus norvegicus [12]) was 10%.
Compound `Cn1c2ccccc2n2c(=O)c(CC(=O)O)nnc12` has an IC50 [1] of 17 µM.
`O=C(O)Cn1nc2n(Cc3ccc(Cl)cc3)c3ccccc3n2c(=O)c1=O` gave an IC50 [1] of 4.15 µM.
`O=C(O)CN/N=c1\n(Cc2ccc(F)c(F)c2)c2ccccc2n1C(=O)C(=O)O` was tested, and the IC50 [1] was 9.72 µM.
With `COc1ccc(Cn2c3ccccc3n3c(=O)c(=O)n(CC(=O)O)nc23)cc1` the IC50 [1] was 42.6 µM.
Compound `O=C(O)CN/N=c1\n(CC(=O)O)c2ccccc2n1C(=O)C(=O)O` has an IC50 [1] of 236 µM.
Work on `O=C(O)Cn1nc2n(Cc3ccccc3)c3ccccc3n2c(=O)c1=O` yielded a Nuclear cataract (Rattus norvegicus [2]) of 50%, a Nuclear cataract (Rattus norvegicus [3]) of 10% and a Nuclear cataract (Rattus norvegicus [4]) of 0%. The Nuclear cataract (Rattus norvegicus [5]) was 10%, the Nuclear cataract (Rattus norvegicus [6]) was 50% and the Nuclear cataract (Rattus norvegicus [7]) was 0%. For the same compound, the Nuclear cataract (Rattus norvegicus [8]) was 10%, the IC50 [1] was 0.36 µM and the Nuclear cataract (Rattus norvegicus [9]) was 40%. The Nuclear cataract (Rattus norvegicus [10]) was 0%, the Nuclear cataract (Rattus norvegicus [11]) was 40% and the Nuclear cataract (Rattus norvegicus [12]) was 10%.
`O=C(O)CN/N=c1\n(Cc2ccc(F)cc2)c2ccccc2n1C(=O)C(=O)O` was tested, and the IC50 [1] was 14.8 µM.
`Cn1c2ccccc2n2c(=O)c(=O)n(CC(=O)O)nc12` showed an IC50 [1] of 24.8 µM.
`O=C(O)Cn1nc2n(CC(=O)O)c3ccccc3n2c(=O)c1=O` gave an IC50 [1] of 13.5 µM.
`O=C(O)Cc1nnc2n(Cc3ccccc3)c3ccccc3n2c1=O` was tested, and the IC50 [1] was 5.44 µM.
Work on `Cc1ccc(Cn2/c(=N\NCC(=O)O)n(C(=O)C(=O)O)c3ccccc32)cc1` yielded an IC50 [1] of 45.9 µM.
In the case of `CCCn1/c(=N\NCC(=O)O)n(C(=O)C(=O)O)c2ccccc21`, the IC50 [1] is reported as 46.5 µM.
`COc1ccc2c(C(=S)N(C)CC(=O)O)cccc2c1C(F)(F)F` [TOLRESTAT] was tested, and the Nuclear cataract (Rattus norvegicus [13]) was 47%, the Nuclear cataract (Rattus norvegicus [2]) was 0% and the Nuclear cataract (Rattus norvegicus [14]) was 0%. For the same compound, the Nuclear cataract (Rattus norvegicus [3]) was 0%, the Nuclear cataract (Rattus norvegicus [4]) was 0% and the Nuclear cataract (Rattus norvegicus [15]) was 47%. It also gave a Nuclear cataract (Rattus norvegicus [16]) of 43%, a Nuclear cataract (Rattus norvegicus [17]) of 43% and a Nuclear cataract (Rattus norvegicus [5]) of 0%. For the same compound, the Nuclear cataract (Rattus norvegicus [6]) was 0%, the Nuclear cataract (Rattus norvegicus [18]) was 0% and the Nuclear cataract (Rattus norvegicus [7]) was 0%. For the same compound, the Nuclear cataract (Rattus norvegicus [8]) was 0%, the Nuclear cataract (Rattus norvegicus [19]) was 0% and the IC50 [1] was 0.05 µM. The Nuclear cataract (Rattus norvegicus [9]) was 0%, the Nuclear cataract (Rattus norvegicus [20]) was 23% and the Nuclear cataract (Rattus norvegicus [21]) was 32%. For the same compound, the Nuclear cataract (Rattus norvegicus [22]) was 32%, the Nuclear cataract (Rattus norvegicus [10]) was 0% and the Nuclear cataract (Rattus norvegicus [11]) was 0%. It also gave a Nuclear cataract (Rattus norvegicus [23]) of 32% and a Nuclear cataract (Rattus norvegicus [12]) of 0%.
